The source made the active and inactive calls. No cut-off for these calls is given here.
Columns and labels:
[1] = target: Bromodomain-containing protein 4 (Homo sapiens, UniProt O60885); test: Inhibition of His/thioredoxin-tagged human recombinant BRD4 bromodomain-1 (43 to 166 residues) expressed in Escherichia coli BL21 Star (DE3) pre-incubated for 30 mins followed by biotinylated histone peptide H4 addition measured after 30 mins by AlphaScreen assay
MCF7 [2] = test: Antiproliferative activity against human MCF7 cells after 24 hrs by MTT assay; assay type: functional, cell-based; settings: MCF7, 24 h
MDA-MB-231 [3] = test: Antiproliferative activity against human MDA-MB-231 cells after 24 hrs by MTT assay; assay type: functional, cell-based; settings: MDA-MB-231, 24 h
MDA-MB-231 [4] = test: Induction of autophagy in GFP/mRFP treated human MDA-MB-231 cells assessed as induction of LC3 puncta at 150 uM by fluorescence microscopic analysis; assay type: functional, cell-based
Outline: (§1)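 MCF-7 or MDA-MB-231 cells transfected with GFP/mRFP-LC3 plasmid, then treated with 150 µM for indicated times. GFP-LC3 puncta observed by fluorescence microscopy.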

MCF7 [5] = test: Induction of autophagy in human MCF7 cells assessed as downregulation of p62/SQSTM1 expression at […] by Western blot analysis; assay type: functional, cell-based
MDA-MB-231 [6] = test: Induction of autophagy in human MDA-MB-231 cells assessed as downregulation of p62/SQSTM1 expression at […] by Western blot analysis; assay type: functional, cell-based
MCF7 [7] = test: Induction of autophagy in GFP/mRFP treated human MCF7 cells assessed as induction of LC3 puncta at 150 uM by fluorescence microscopic analysis; assay type: functional, cell-based; outline: as §1

| Structure (SMILES) | IC50 [1] [µM] | IC50 (MCF7 [2]) [µM] | IC50 (MDA-MB-231 [3]) [µM] | Activity (MDA-MB-231 [4]) | Activity (MCF7 [5]) | Activity (MDA-MB-231 [6]) | Activity (MCF7 [7]) |
| --- | --- | --- | --- | --- | --- | --- | --- |
| CC1CCc2c(sc3nc(-c4cc(F)c(F)c(F)c4)[nH]c(=O)c23)C1 (configuration not stated) | > 10 | > 30 | > 30 | – | – | – | – |
| COc1cccc(-c2nc3sc4c(c3c(=O)[nH]2)CCCC4)c1 | > 10 | > 30 | > 30 | – | – | – | – |
| Cc1cc(-c2nc3sc4c(c3c(=O)[nH]2)CCC4)cc(C)c1O | 6.38 | 18.5 | 23.1 | – | – | – | – |
| CN1CCc2c(sc3nc(-c4ccc(C(F)(F)F)cc4)[nH]c(=O)c23)C1 | > 10 | > 30 | 22.2 | – | – | – | – |
| O=c1[nH]c(-c2ccc(C(F)(F)F)cc2)nc2sc3c(c12)CCCCC3 | > 10 | > 30 | > 30 | – | – | – | – |
| CC1CCc2c(sc3nc(-c4ccc(Br)cc4)[nH]c(=O)c23)C1 (configuration not stated) | > 10 | > 30 | > 30 | – | – | – | – |
| COc1cccc(-c2nc3sc4c(c3c(=O)[nH]2)CCN(Cc2ccccc2)C4)c1 | > 10 | > 30 | > 30 | – | – | – | – |
| O=c1[nH]c(-c2cccc(Br)c2)nc2sc3c(c12)CCCCC3 | 5.73 | 18.5 | > 30 | – | – | – | – |
| CCCc1cc2c(=O)[nH]c(-c3cccc(OC)c3)nc2s1 | > 10 | > 30 | > 30 | – | – | – | – |
| O=c1[nH]c(-c2ccc(O)cc2)nc2sc3c(c12)CCN(Cc1ccccc1)C3 | 6.37 | 17 | > 30 | – | – | – | – |
| CCCc1cc2c(=O)[nH]c(-c3ccc(O)cc3)nc2s1 | 8.59 | > 30 | 28.4 | – | – | – | – |
| CN1CCc2c(sc3nc(-c4ccc(O)cc4)[nH]c(=O)c23)C1 | 0.72 | 5.48 | 8.29 | – | – | – | – |
| O=c1[nH]c(-c2ccccc2)nc2sc3c(c12)CCN(Cc1ccccc1)C3 | > 10 | > 30 | > 30 | – | – | – | – |
| Cc1cc(-c2nc3sc4c(c3c(=O)[nH]2)CCN(Cc2ccccc2)C4)cc(C)c1O | > 10 | > 30 | > 30 | – | – | – | – |
| CN1CCc2c(sc3nc(Cc4ccc(-c5ccccc5)cc4)[nH]c(=O)c23)C1 | > 10 | > 30 | > 30 | – | – | – | – |
| O=c1[nH]c(Cc2ccccc2)nc2sc3c(c12)CCC3 | > 10 | > 30 | > 30 | – | – | – | – |
| Cc1cc(-c2nc3sc4c(c3c(=O)[nH]2)CCC(C)C4)cc(C)c1O (configuration not stated) | 3.24 | 5.59 | 9.42 | – | – | – | – |
| O=c1[nH]c(-c2ccc(O)cc2)nc2sc3c(c12)CCCC3 | 7.32 | 22.8 | > 30 | – | – | – | – |
| O=c1[nH]c(-c2ccc(O)cc2)nc2sc3c(c12)CCCCC3 | 0.56 | 1.56 | 3.29 | – | – | – | – |
| Oc1nc(-c2ccccc2)nc2sc3c(c12)CCCC3 | > 10 | > 30 | > 30 | – | – | – | – |
| CC1CCc2c(sc3nc(-c4ccc(C(F)(F)F)cc4)[nH]c(=O)c23)C1 (configuration not stated) | > 10 | > 30 | > 30 | – | – | – | – |
| O=c1[nH]c(-c2ccc(Br)cc2)nc2sc3c(c12)CCC3 | 8.94 | 21.3 | > 30 | – | – | – | – |
| CCCc1cc2c(=O)[nH]c(Cc3ccc(-c4ccccc4)cc3)nc2s1 | > 10 | > 30 | > 30 | – | – | – | – |
| CN1CCc2c(sc3nc(-c4cccc(Br)c4)[nH]c(=O)c23)C1 | 1.04 | 2.17 | 8.31 | – | – | – | – |
| CC1CCc2c(sc3nc(-c4ccccc4)[nH]c(=O)c23)C1 (configuration not stated) | > 10 | > 30 | > 30 | – | – | – | – |

| Structure (SMILES) | IC50 [1] [µM] | IC50 (MCF7 [2]) [µM] | IC50 (MDA-MB-231 [3]) [µM] | Activity (MDA-MB-231 [4]) | Activity (MCF7 [5]) | Activity (MDA-MB-231 [6]) | Activity (MCF7 [7]) |
| --- | --- | --- | --- | --- | --- | --- | --- |
| COc1ccccc1-c1nc2sc3c(c2c(=O)[nH]1)CCC3 | 0.78 | 2.22 | 5.34 | – | – | – | – |
| Cc1sc2c(c1C)C(c1ccc(Cl)cc1)=N[C@@H](CC(=O)OC(C)(C)C)c1nnc(C)n1-2 | – | 28.8 | 33 | – | – | – | – |
| O=c1[nH]c(-c2cccc(O)c2)nc2sc3c(c12)CCCCC3 | 3.98 | 13.2 | 17.4 | – | – | – | – |
| O=c1[nH]c(-c2ccc(C(F)(F)F)cc2)nc2sc3c(c12)CCN(Cc1ccccc1)C3 | > 10 | > 30 | > 30 | – | – | – | – |
| COc1cc(OC)c2c(=O)[nH]c(-c3cc(C)c(OCCO)c(C)c3)nc2c1 [APABETALONE] | – | 140 | 155 | Active | Active | Active | Active |
| O=c1[nH]c(Cc2ccc(-c3ccccc3)cc2)nc2sc3c(c12)CCCCC3 | > 10 | > 30 | > 30 | – | – | – | – |
| CC1CCc2c(sc3nc(Cc4ccc(-c5ccccc5)cc4)[nH]c(=O)c23)C1 (configuration not stated) | > 10 | > 30 | > 30 | – | – | – | – |
| O=c1[nH]c(-c2ccc(C(F)(F)F)cc2)nc2sc3c(c12)CCC3 | 1.53 | 8.39 | 14.7 | – | – | – | – |
| CN1CCc2c(sc3nc(-c4cccc(O)c4)[nH]c(=O)c23)C1 | > 10 | > 30 | > 30 | – | – | – | – |
| COc1cccc(-c2nc(=O)c3c4c(sc3[nH]2)CC(C)CC4)c1 (configuration not stated) | > 10 | > 30 | > 30 | – | – | – | – |
| O=c1[nH]c(-c2ccccc2)nc2sc3c(c12)CCC3 | > 10 | > 30 | > 30 | – | – | – | – |
| O=c1[nH]c(-c2ccc(Br)cc2)nc2sc3c(c12)CCCC3 | > 10 | > 30 | > 30 | – | – | – | – |
| Cc1cc(-c2nc3sc4c(c3c(=O)[nH]2)CCCCC4)cc(C)c1O | 0.49 | 2.81 | 8.31 | – | – | – | – |
| O=c1[nH]c(-c2cccc(Br)c2)nc2sc3c(c12)CCC3 | > 10 | > 30 | > 30 | – | – | – | – |
| Cc1cc(-c2nc3sc4c(c3c(=O)[nH]2)CCCC4)cc(C)c1O | 6.93 | 24.9 | 27.8 | – | – | – | – |
| CC1CCc2c(sc3nc(-c4cccc(Br)c4)[nH]c(=O)c23)C1 (configuration not stated) | 1.02 | 2.69 | 16.3 | – | – | – | – |
| O=c1[nH]c(-c2ccc(Br)cc2)nc2sc3c(c12)CCCCC3 | > 10 | > 30 | > 30 | – | – | – | – |
| O=c1[nH]c(-c2ccc(F)cc2F)nc2sc3c(c12)CCCC3 | > 10 | > 30 | > 30 | – | – | – | – |
| CC1CCc2c(sc3nc(-c4cccc(O)c4)[nH]c(=O)c23)C1 (configuration not stated) | > 10 | > 30 | > 30 | – | – | – | – |
| CCCc1cc2c(=O)[nH]c(-c3cccc(Br)c3)nc2s1 | > 10 | > 30 | > 30 | – | – | – | – |
| O=c1[nH]c(Cc2ccccc2)nc2sc3c(c12)CCCCC3 | 0.82 | 4.5 | 5.8 | – | – | – | – |
| CC1CCc2c(sc3nc(Cc4ccccc4)[nH]c(=O)c23)C1 (configuration not stated) | > 10 | > 30 | > 30 | – | – | – | – |
| COc1ccccc1-c1nc2sc3c(c2c(=O)[nH]1)CCN(C)C3 | 2.47 | 5.6 | 8.19 | – | – | – | – |
| O=c1[nH]c(-c2ccc(C(F)(F)F)cc2)nc2sc3c(c12)CCCC3 | > 10 | 28.1 | > 30 | – | – | – | – |
| CC1CCc2c(sc3nc(-c4ccc(O)cc4)[nH]c(=O)c23)C1 (configuration not stated) | 4.31 | 12.2 | 22.9 | – | – | – | – |

Reference: ChEMBL document CHEMBL4028911, “Discovery of a Small-Molecule Bromodomain-Containing Protein 4 (BRD4) Inhibitor That Induces AMP-Activated Protein Kinase-Modulated Autophagy-Associated Cell Death in Breast Cancer” (J Med Chem, 2017)
